Experimental data from ChEMBL document CHEMBL1140313, “Potent inhibitors of subgenomic hepatitis C virus RNA replication through optimization of indole-N-acetamide allosteric inhibitors of the viral NS5B polymerase” (J Med Chem, 2005).

Legend:
Huh-7 [1] = experiment: Effective concentration required to inhibit replication of subgenomic HCV RNA in HUH-7 cells; assay type: functional, cell-based; settings: Homo sapiens
In short: (§1)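 Subgenomic HCV replicon in HUH-7 cells, run in medium with 10% fetal calf serum (a modification of Bartenschlager's method). EC50 was determined only for compounds giving >50% inhibition in an initial screen at a fixed 5 μM. Values are the arithmetic mean ± half-range or standard error of at least two independent determinations, or from a single experiment where noted.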

[2] = target: T1, RNA-directed RNA polymerase (Hepacivirus hominis, UniProt O39930); experiment: Inhibitory activity against by hepatitis C virus NS5B polymerase
In short: (§2)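 Purified ΔC55 NS5B polymerase assayed with heterogenic template RNA. IC50 values come from a single experiment or are arithmetic means of multiple experiments, as footnoted; some were measured in duplicate.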

[3] = target: T1, RNA-directed RNA polymerase; experiment: Inhibitory activity against hepatitis C virus NS5B polymerase enzyme; Range=6-9 nM; in short: as §2
Huh-7 [4] = experiment: Effective concentration required to inhibit replication of subgenomic HCV RNA in HUH-7 cells in the presence of 10% fetal calf serum; assay type: functional, cell-based; settings: Homo sapiens; in short: as §1
Huh-7 [5] = experiment: Effective concentration required to inhibit replication of subgenomic HCV RNA in HUH-7 cells in the presence of 50% normal human serum; assay type: functional, cell-based
In short: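 Subgenomic HCV replicon in HUH-7 cells run under high-serum conditions with 50% normal human serum in place of 10% fetal calf serum. EC50 values are the arithmetic mean ± half-range or standard error of at least two independent determinations.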

[6] = target: T2, pregnane X receptor (PXR, NR1I2) (Homo sapiens, UniProt O75469); experiment: Inhibition of pregnane X receptor mediated activation of alkaline phosphatase reporter gene at 10 uM; assay type: functional
T2 sequence (O75469 whole entry): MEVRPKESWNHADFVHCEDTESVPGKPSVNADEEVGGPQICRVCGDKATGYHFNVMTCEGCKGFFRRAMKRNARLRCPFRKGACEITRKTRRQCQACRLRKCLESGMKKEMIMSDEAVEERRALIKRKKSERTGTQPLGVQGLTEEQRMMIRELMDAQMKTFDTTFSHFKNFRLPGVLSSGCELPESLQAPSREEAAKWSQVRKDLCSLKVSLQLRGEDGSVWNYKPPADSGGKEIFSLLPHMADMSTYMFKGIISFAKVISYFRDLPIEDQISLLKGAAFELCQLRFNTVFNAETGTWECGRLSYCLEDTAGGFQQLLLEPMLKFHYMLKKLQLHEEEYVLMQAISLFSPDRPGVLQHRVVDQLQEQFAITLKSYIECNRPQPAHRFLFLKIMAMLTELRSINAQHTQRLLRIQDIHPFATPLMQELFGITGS
In short: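 HepG2 cells were cotransfected with a human PXR expression vector and a secreted alkaline phosphatase (SEAP) reporter driven by a synthetic PXR-responsive element. Cells were incubated 48 h with or without test compound, and SEAP activity was read with a commercial detection kit.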

[7] = Plasma clearance in dog; assay type: ADME, organism-based, Canis lupus familiaris; settings: read-out: Clp
In short: (§3)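 Sprague-Dawley rats and male beagle dogs, dosed as trifluoroacetate salts (mg/kg; n = 3, some n = 2). Rat vehicle: iv 20% DMSO/[…] with po PEG-400, or iv 20% DMSO/80% saline with po 50% PEG-400/50% H2O. Dog vehicle: iv 20% DMSO/40% PEG-400/40% H2O, po PEG-400. Plasma levels measured by HPLC–MS/MS; noncompartmental analysis; terminal half-life from iv.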

[8] = Plasma clearance in rat; assay type: ADME, organism-based; settings: read-out: Clp; in short: as §3
[9] = Plasma half life following 3 mg/kg iv administration in rat; assay type: ADME, organism-based; set-up: dose 3 mg/kg, route intravenous; in short: as §3
[10] = Oral bioavailability in dog at a dose of 2 mg/kg; assay type: ADME, organism-based, Canis lupus familiaris; settings: in vivo; in short: as §3
[11] = Oral bioavailability in rat (dose 3 mg/kg); assay type: ADME, organism-based; settings: in vivo; in short: as §3
[12] = Plasma half life following 0.5 mg/kg iv administration in dog

T1 sequence (O39930 whole entry): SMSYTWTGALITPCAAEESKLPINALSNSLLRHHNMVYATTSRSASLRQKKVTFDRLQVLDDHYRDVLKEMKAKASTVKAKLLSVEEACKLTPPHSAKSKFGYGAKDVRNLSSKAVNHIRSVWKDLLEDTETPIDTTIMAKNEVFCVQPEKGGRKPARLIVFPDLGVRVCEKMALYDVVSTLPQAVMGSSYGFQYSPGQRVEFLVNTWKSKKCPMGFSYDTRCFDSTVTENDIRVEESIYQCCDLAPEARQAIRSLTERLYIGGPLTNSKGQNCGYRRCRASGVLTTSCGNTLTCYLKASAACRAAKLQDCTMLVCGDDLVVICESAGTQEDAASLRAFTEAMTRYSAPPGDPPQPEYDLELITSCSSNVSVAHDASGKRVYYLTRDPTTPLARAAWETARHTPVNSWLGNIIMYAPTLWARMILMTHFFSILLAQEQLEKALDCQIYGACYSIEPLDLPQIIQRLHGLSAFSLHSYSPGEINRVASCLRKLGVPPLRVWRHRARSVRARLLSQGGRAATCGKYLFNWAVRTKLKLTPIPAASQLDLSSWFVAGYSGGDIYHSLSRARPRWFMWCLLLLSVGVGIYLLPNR

| Structure (SMILES) | EC50 (Huh-7 [1]) [nM] | IC50 [2] [nM] | EC50 (Huh-7 [4]) [nM] | also measured |
| --- | --- | --- | --- | --- |
| CC(C)N(C)C(=O)Cn1c(-c2ccccc2)c(C2CCCC2)c2ccc(C(=O)O)cc21 | > 5000 | – | – | – |
| CN(C)C1CCN(C(=O)Cn2c(-c3ccc(Cl)cc3)c(C3CCCCC3)c3ccc(C(=O)O)cc32)C1 (stereo unspecified) | 200 | 13 | – | – |
| CN(C)C(=O)Cn1c(-c2cccnc2)c(C2CCCCC2)c2ccc(C(=O)O)cc21 | – | 332 | 13000 | – |
| O=C(O)c1ccc2c(c1)c(C1CCCCC1)c(-c1ccccc1)n2CC(=O)N1CCS(=O)(=O)CC1 | > 5000 | – | – | – |
| CN(C)C1CCN(C(=O)Cn2c(-c3ccc(Cl)cc3)c(C3CCCCC3)c3ccc(C(=O)O)cc32)CC1 | – | – | – | inhibition at 10 µM [6]: 15% |
| CN(C)C1CCN(C(=O)Cn2c(-c3ccccc3)c(C3CCCCC3)c3ccc(C(=O)O)cc32)CC1 | – | 41 | 300 | inhibition at 10 µM [6]: 14% |
| CN(C)Cc1cc(-c2c(C3CCCCC3)c3ccc(C(=O)O)cc3n2CC(=O)N(C)C)ccc1Cl | – | 78 | 2700 | – |
| CN(C)C1CCN(C(=O)Cn2c(C3CCCCC3)c(C3CCCCC3)c3ccc(C(=O)O)cc32)CC1 | – | 72 | 4000 | – |
| O=C(O)c1ccc2c(C3CCCCC3)c(-c3ccoc3)n(CC(=O)N3CCC(N4CCC4)CC3)c2c1 | – | – | 199 | IC50 [3]: 9 nM; EC50 (Huh-7 [5]): 633 nM |
| CN1CCN(C(=O)Cn2c(-c3ccccc3)c(C3CCCC3)c3ccc(C(=O)O)cc32)CC1 | 800 | 68 | – | – |
| CN(C)C1CCN(C(=O)Cn2c(-c3ccccc3)c(C3CCCCC3)c3cc(C(=O)O)ccc32)C1 (stereo unspecified) | 5000 | 244 | – | – |
| CS(=O)(=O)N1CCN(C(=O)Cn2c(-c3ccccc3)c(C3CCCCC3)c3ccc(C(=O)O)cc32)CC1 | 900 | 19 | – | – |
| O=C(Cn1c(-c2ccccc2)c(C2CCCCC2)c2ccc(C(=O)O)cc21)NCC1CC1 | 1300 | 63 | – | – |
| CN(C)Cc1ccc(-c2c(C3CCCCC3)c3ccc(C(=O)O)cc3n2CC(=O)N(C)C)cc1 | – | 920 | 17600 | – |
| CC(C)N(C)C(=O)Cn1c(-c2ccccc2)c(C2CCCCC2)c2cc(C(=O)O)ccc21 | > 5000 | – | – | – |
| CN1CCCC(CN(C)C(=O)Cn2c(-c3ccccc3)c(C3CCCC3)c3ccc(C(=O)O)cc32)C1 (stereo unspecified) | 400 | 47 | – | – |

Further lines, with some results ahead:

| EC50 (Huh-7 [1]) [nM] | IC50 [2] [nM] | EC50 (Huh-7 [4]) [nM] | Structure (SMILES) | also measured |
| --- | --- | --- | --- | --- |
| > 5000 | – | – | CS(=O)(=O)N1CCN(C(=O)Cn2c(-c3ccccc3)c(C3CCCCC3)c3cc(C(=O)O)ccc32)CC1 | – |
| – | – | 144 | CCN(CC)C1CCN(C(=O)Cn2c(-c3ccc(OC)cc3)c(C3CCCCC3)c3ccc(C(=O)O)cc32)CC1 | IC50 [3]: 9 nM; EC50 (Huh-7 [5]): 422 nM |
| 500 | 7 | – | CS(=O)(=O)N1CCN(C(=O)Cn2c(-c3ccc(Cl)cc3)c(C3CCCCC3)c3ccc(C(=O)O)cc32)CC1 | – |
| – | 78 | 1100 | CC(C)N(C)Cc1cccc(-c2c(C3CCCCC3)c3ccc(C(=O)O)cc3n2CC(=O)N(C)C)c1 | – |
| – | 49 | 2800 | C=Cc1c(C2CCCCC2)c2ccc(C(=O)O)cc2n1CC(=O)N1CCC(N(C)C)CC1 | – |
| > 5000 | – | – | O=C(O)c1ccc2c(C3CCCC3)c(-c3ccccc3)n(CC(=O)N3CCS(=O)(=O)CC3)c2c1 | – |
| 500 | 39 | – | CN1CCN(C(=O)Cn2c(-c3ccccc3)c(C3CCCCC3)c3ccc(C(=O)O)cc32)CC1 | – |
| – | 228 | – | C#Cc1c(C2CCCCC2)c2ccc(C(=O)O)cc2n1CC(=O)N1CCC(N(C)C)CC1 | – |
| – | – | 152 | CCN(CC)CC1CN(C(=O)Cn2c(-c3ccc(OC)cc3)c(C3CCCCC3)c3ccc(C(=O)O)cc32)CCO1 (stereo unspecified) | IC50 [3]: 9 nM; EC50 (Huh-7 [5]): 376 nM |
| – | – | 158 | COc1ccc(-c2c(C3CCCCC3)c3ccc(C(=O)O)cc3n2CC(=O)N2CCC(N(C)C)CC2)cc1 | IC50 [3]: 9 nM; EC50 (Huh-7 [5]): 677 nM |
| – | 134 | 6700 | CN(C)C(=O)Cn1c(-c2ccncc2)c(C2CCCCC2)c2ccc(C(=O)O)cc21 | – |
| 300 | 18 | – | CN1CCCC(CN(C)C(=O)Cn2c(-c3ccccc3)c(C3CCCCC3)c3ccc(C(=O)O)cc32)C1 (stereo unspecified) | clearance [7]: 22 mL/min/kg; clearance [8]: 51 mL/min/kg; half-life [9]: 1.5 h; bioavailability [10]: 28%; bioavailability [11]: 1.9%; inhibition at 10 µM [6]: 10%; half-life [12]: 1.2 h |
